In the library only some 2.5% were active in any assay of this set; here they are far more common.
TRPC4 act: TRPC4 (mouse) channel activation | B-score at 10 µM | AID 2237 | HEK293 TRPC4beta/mu-opioid, Fluo4 calcium fluorescence; active compounds read high | 0.49% of 310,000 active | Q9QUQ5;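 active = B-score above 5 SD of library B-scores, and initial fluorescence ratio not above library mean plus 5 SD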;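 also: positive B-score marks a calcium rise read as TRPC4 activation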
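Test system: HEK293 cells stably co-expressing mouse TRPC4beta and mu-opioid receptor | Schedule: Fluo4 dye loading 45 min at room temperature, 110 s recording | Measured by: Kinetic Fluo4 calcium fluorescence, 5 s baseline at 1 Hz | Evaluation: B score of integrated ratio | Controls: Buffer (low) and maximal DAMGO (high)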
Platelet DG rel: modulates dense granule release in human platelets; 0.22% of 300,000 active; human platelet-rich plasma, SFLLRN dense granule ATP release, luminescence; inhibition, %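 (compounds screened at 7.5 µM in platelet-rich plasma)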; AID 1663;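 active = mean replicate score, as percent of positive control, at or above 50; inconclusive = mean below 50 but at least one replicate at or above 50; inactive = mean and every replicate below 50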
TRPC4 inh: blocks the mouse TRPC4 cation channel. Q9QUQ5. HEK293 TRPC4beta/mu-opioid, DAMGO-evoked Fluo4 calcium flux; active compounds read low. B-score at 10 µM. 0.39% of 300,000 active. AID 2247;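 active = B-score over 3 SD under the library average, no early fluorescence shift, positive overall ratio signal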
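Signal: kinetic Fluo4 fluorescence imaging of calcium influx. Material: stable TRPC4beta/mu-opioid receptor HEK293 cells. Probe or stimulus: DAMGO in two steps, submaximal then maximal.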
TRPC4 PAM: TRPC4 (mouse) allosteric potentiation; AID 2227; 0.42% of 310,000 active; HEK293 TRPC4beta/mu-opioid, DAMGO EC20, Fluo-4 Ca2+ flux; active compounds read high; B-score at 10 µM;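 active = B-score of calcium response area above 5 SD of library B-scores, with initial fluorescence ratio within 5 SD of library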;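 also: B-score of integrated fluorescence ratio over time as area under calcium response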
TRPC6 activator: activators of mouse TRPC6 channel; 0.13% of 310,000 active; HEK293-TRPC6 membrane potential dye fluorescence; active compounds read high; B-score at 10 µM;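 active = B-score of the integrated fluorescence ratio above library mean plus 3 SD, and starting fluorescence ratio within library mean plus 5 SD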;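 also: higher score means more depolarization so channel activation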
Target sequence (Q61143 whole entry, looked up): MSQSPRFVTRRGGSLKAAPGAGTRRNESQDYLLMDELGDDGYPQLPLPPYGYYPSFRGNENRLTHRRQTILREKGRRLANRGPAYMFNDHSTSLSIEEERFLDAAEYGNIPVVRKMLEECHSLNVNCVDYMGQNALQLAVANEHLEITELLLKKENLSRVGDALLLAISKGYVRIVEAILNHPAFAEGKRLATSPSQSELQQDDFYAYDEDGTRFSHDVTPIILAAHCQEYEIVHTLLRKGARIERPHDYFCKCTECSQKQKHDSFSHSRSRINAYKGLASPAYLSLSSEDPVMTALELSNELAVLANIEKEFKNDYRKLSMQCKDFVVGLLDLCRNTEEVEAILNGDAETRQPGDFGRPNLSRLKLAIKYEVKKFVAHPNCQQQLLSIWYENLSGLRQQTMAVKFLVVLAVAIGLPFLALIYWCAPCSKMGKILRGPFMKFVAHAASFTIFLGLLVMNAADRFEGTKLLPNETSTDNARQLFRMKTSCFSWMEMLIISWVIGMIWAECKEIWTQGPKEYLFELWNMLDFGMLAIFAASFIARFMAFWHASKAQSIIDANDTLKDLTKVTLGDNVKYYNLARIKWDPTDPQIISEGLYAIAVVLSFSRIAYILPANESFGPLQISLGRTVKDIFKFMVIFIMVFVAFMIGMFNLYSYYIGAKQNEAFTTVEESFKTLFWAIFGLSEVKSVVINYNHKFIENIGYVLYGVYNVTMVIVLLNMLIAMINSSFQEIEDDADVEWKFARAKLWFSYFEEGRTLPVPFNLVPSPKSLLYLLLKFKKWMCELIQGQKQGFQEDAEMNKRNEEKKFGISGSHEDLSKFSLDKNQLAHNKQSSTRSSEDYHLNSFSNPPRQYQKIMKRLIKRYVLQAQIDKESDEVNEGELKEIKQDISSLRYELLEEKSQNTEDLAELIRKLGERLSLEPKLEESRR
TRPC6 inhibitor: mouse TRPC6 channel inhibition | B-score at 10 µM | HEK293-TRPC6, membrane potential dye, ACh-evoked depolarization; active compounds read low | AID 2553 | Q61143 | 1.1% of 310,000 active;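 active = B-score under library mean minus 3 SD, initial fluorescence not abnormally high, positive integrated signal ratio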;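 also: B-score derived from integrated fluorescence ratio over the kinetic read; more negative B-score means stronger inhibition of depolarization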
Numbers without * were called inactive; i = inactive; ? = inconclusive.

SMILES | TRPC4 act | Platelet DG rel | TRPC4 inh | TRPC4 PAM | TRPC6 activator | TRPC6 inhibitor
COc1ccc(-c2cc3c(nn2)-c2ccccc2C3=O)cc1 | i | 55* | i | i | i | i
COCCn1c(SCC(=O)Nc2ccc(S(=O)(=O)N3CCOCC3)cc2)nc2ccccc21 | i | 0 | i | 31* | i | i
CCCN(CCC)CCNC(=O)CCC(=O)Nc1ccc2nc(N3CCOCC3)cc(C)c2c1 | 97* | 6 | i | i | i | i
Cc1nc2scc(-c3ccccc3)c2c(=O)n1N=C1C=CC(=O)C=C1 | i | 15 | -6* | i | i | i
COC(=O)/C=C1/SC(=NC(=O)c2ccccc2)NC1=O | i | 1 | i | i | i | i
O=S(=O)(Cc1ccccc1)N1CCC(c2nc(-c3cccs3)no2)CC1 | i | 9 | i | 17* | i | i
CCSc1nc2sc3c(c2c2nnc(SCC(=O)NCc4ccco4)n12)CCCC3 | i | -2 | i | i | i | i
CS(=O)(=O)c1ccccc1-c1nnc(NC(=O)c2ccc(S(=O)(=O)N3CCCC3)cc2)o1 | i | 2 | i | i | i | i
CCN(CC)Cc1ccc(OC)c(Cl)c1 | i | 13 | i | i | i | i
Cc1cc(N2CCN(C)CC2)nc2ccc(NC(=O)CCC(=O)NCCCOC(C)C)cc12 | i | 2 | i | i | i | i
Cc1ccc(C(C(=O)NC(C)(C)C)N(C(=O)CCC(=O)Nc2ccccn2)c2ccccc2F)cc1 (configuration not stated) | i | -3 | -8* | i | i | i
CCCn1c(N)c(C(=O)CSc2nc(C)cs2)c(=O)[nH]c1=O | i | -2 | i | i | i | i
Cc1cccc2c1Sc1ccccc1CC2=O | i | -9 | i | i | i | i
Cc1ccc(CC(=O)NCC(c2ccco2)N(C)C)cc1C (configuration not stated) | i | -2 | i | i | i | i
O=C(NCc1ccccc1F)C1CCCN1C(=O)Nc1ccc(Cl)cc1 (configuration not stated) | i | -2 | i | i | i | i
CCOc1ccc2c(c1)sc(N)[n+]2Cc1cc(C)cc2cccnc12 | i | 6 | -7* | i | i | i
O=Cc1cc(N=Nc2ccccc2Cl)ccc1O | i | -10 | -7* | i | i | i
CCN(CC)CCn1c(=N)n(CC(O)COc2ccccc2)c2ccccc21 (configuration not stated) | i | -1 | -6* | i | i | i
COc1ccc(OC)c(NC(=O)CN(C)S(=O)(=O)c2ccc(Cl)cc2)c1 | i | -3 | i | i | i | i
CCCCCCCCCCOC(=O)Cn1c(COc2ccccc2C)[n+](C)c2ccccc21 | i | -3 | -6* | i | i | i
CC(=O)N(c1ccc(Cl)cc1)c1c[nH]c2ccccc12 | i | 20 | -6* | i | i | i
COc1cc(CCC(O)CC(=O)CCc2ccccc2)ccc1O (configuration not stated) | i | 6 | i | i | i | i
COC(=O)C(=C/C=C/N1CCOCC1)C(=O)OC | i | 6 | i | i | i | i
CCc1cccc(NC(=O)CCc2c(C)nn(-c3ccc(N4CCOCC4)nn3)c2C)c1 | i | 2 | i | i | i | i
Cc1ccc(NC(=S)NC2CC3CCC(C2)N3Cc2ccco2)c(C)c1 (configuration not stated) | 116* | 14 | i | i | i | i
SMILES | TRPC4 act | Platelet DG rel | TRPC4 inh | TRPC4 PAM | TRPC6 activator | TRPC6 inhibitor
[O-]/[N+](=C/c1ccc(F)cc1)c1ccc(Cl)cc1 | i | 57* | i | i | i | i
CCOc1ccc(N2C(=O)CC(Sc3nc4ccc(OCC)cc4s3)C2=O)cc1 (configuration not stated) | i | 56* | i | i | i | i
COc1ccc(CCNC(=O)c2ccc3c(c2)SC2=NS(=O)(=O)CCN23)cc1 | i | 77* | i | i | i | i
C=CCNC(=S)Nc1c(N)n(C)c(=O)n(C)c1=O | i | -2 | i | i | i | i
CS(=O)(=O)c1ncc(Cl)c(C(=O)Nc2ccc3ccccc3c2)n1 | i | 79* | i | i | i | i
COc1ccc2c(c1)sc(N)[n+]2Cc1cc(C)cc2cccnc12 | i | -11 | -5* | i | i | i
CSc1ccc(CNC(=O)Cn2nc(C)c3c(C)n(-c4ccc(C)cc4)nc3c2=O)cc1 | i | -3 | i | i | i | i
Cc1occc1C(=O)N/N=C/c1ccc(-c2ccccc2)cc1 | i | 93* | i | i | i | i
COc1ccc(CNC(=O)C2CCCN2S(=O)(=O)c2ccc(F)cc2)cc1 (configuration not stated) | i | 11 | i | i | i | i
CCCCCCCCCCOC(=O)Cn1c(COc2ccccc2)[n+](C)c2ccccc21 | i | 1 | i | i | i | i
COc1cccc(-c2nn(C)c3sc(C(=O)NCCCN(C)Cc4ccccc4)cc23)c1 | 57* | 10 | i | i | i | i
CCN1CCCC1CNC(=O)c1csc2c1CCCC2 (configuration not stated) | 79* | -4 | i | i | i | i
COC(=O)c1ccccc1NC(=O)CN1CCc2ccccc2C1 | i | 0 | i | i | i | i
CC(C)C1CC(CCNCc2ccc3c(c2)OCO3)(c2ccccc2)CCO1 (configuration not stated) | 122* | 10 | i | i | i | i
CN(C)CC/C=C1/c2ccccc2CS(=O)(=O)c2ccccc21 | i | -14 | i | i | i | i
CN1CCN(C2Cc3ccc(F)cc3Sc3cc(F)c(Cl)cc32)CC1 (configuration not stated) | i | 15 | i | i | i | i
Clc1ccccc1C1CC(c2ccccc2)=Nc2ccccc2N1 (configuration not stated) | i | 3 | i | 10* | i | i
C=CCNCCCCOc1cccc(Br)c1 | i | -2 | i | 13* | i | i
COP(=O)(OC)c1nc(-c2ccc(C)cc2)oc1N1CCCCC1 | i | 3 | i | i | i | i
CC(C)(C)c1ccc(C(=O)N2CCC(NC(=O)c3ccccc3)CC2)cc1 | i | 0 | i | i | i | i

Assay outcomes deposited in PubChem BioAssay by several laboratories.
